tested on: HeLa; assay: Antiproliferative activity against human HeLa cells assessed as cell survival ratio at 0.1 uM treated 1 hr before 2Gy ionizing radiation measured after 6 to 8 days by DMR clonogenic assay; assay type: functional
Summary of the method: (§1)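 HeLa cells seeded in 6-well dishes, incubated overnight at 37 °C/5% CO2, pre-treated 1 h with vehicle or inhibitor (0.1 or 0.5 μM), then given 2 Gy X-ray IR and held overnight. Medium then replaced without compound and culture continued 6-8 days. Colonies Giemsa-stained and counted automatically. DMR = % survival (vehicle, 2 Gy) / % survival (compound, 2 Gy).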

Row | Structure (SMILES) | Ratio
1 | O=C(CCNCCO)Nc1ccc(-c2cccc3c(=O)cc(N4CCOCC4)oc23)c2sc3ccccc3c12 | 0.9
2 | O=C(CN1CCOCC1)Nc1ccc(-c2cccc3c(=O)cc(N4CCOCC4)oc23)c2sc3ccccc3c12 | 3.9
3 | O=C(CNCC1CCCO1)Nc1ccc(-c2cccc3c(=O)cc(N4CCOCC4)oc23)c2sc3ccccc3c12 (centres undefined) | 1.7
4 | O=C(CN1CCCCC1)Nc1ccc(-c2cccc3c(=O)cc(N4CCOCC4)oc23)c2sc3ccccc3c12 | 1.2
5 | O=C(CNCCO)Nc1ccc(-c2cccc3c(=O)cc(N4CCOCC4)oc23)c2sc3ccccc3c12 | 1.6
6 | CN1CCN(CCC(=O)Nc2ccc(-c3cccc4c(=O)cc(N5CCOCC5)oc34)c3sc4ccccc4c23)CC1 | 1
7 | CC(=O)N1CCN(CCC(=O)Nc2ccc(-c3cccc4c(=O)cc(N5CCOCC5)oc34)c3sc4ccccc4c23)CC1 | 0.9
8 | CN1CCN(C(=O)COc2ccc(-c3cccc4c(=O)cc(N5CCOCC5)oc34)c3sc4ccccc4c23)CC1 | 1.1
9 | CN(C)CCN(C)C(=O)COc1ccc(-c2cccc3c(=O)cc(N4CCOCC4)oc23)c2sc3ccccc3c12 | 1.4
10 | NCCC(=O)Nc1ccc(-c2cccc3c(=O)cc(N4CCOCC4)oc23)c2sc3ccccc3c12 | 1.1
11 | O=C(CCN1CCCN(CCO)CC1)Nc1ccc(-c2cccc3c(=O)cc(N4CCOCC4)oc23)c2sc3ccccc3c12 | 1.2
12 | C[C@@H]1CN(CC(=O)Nc2ccc(-c3cccc4c(=O)cc(N5CCOCC5)oc34)c3sc4ccccc4c23)C[C@H](C)O1 | 1.3
13 | C[C@@H]1CN(C(=O)COc2ccc(-c3cccc4c(=O)cc(N5CCOCC5)oc34)c3sc4ccccc4c23)C[C@H](C)O1 | 0.9
14 | O=C(CN1CCCN(CCO)CC1)Nc1ccc(-c2cccc3c(=O)cc(N4CCOCC4)oc23)c2sc3ccccc3c12 | 1.2
15 | CCN(CC(=O)Nc1ccc(-c2cccc3c(=O)cc(N4CCOCC4)oc23)c2sc3ccccc3c12)Cc1ccncc1 | 1.5
16 | O=C(CNCCCN1CCOCC1)Nc1ccc(-c2cccc3c(=O)cc(N4CCOCC4)oc23)c2sc3ccccc3c12 | 2
17 | COCCNCCC(=O)Nc1ccc(-c2cccc3c(=O)cc(N4CCOCC4)oc23)c2sc3ccccc3c12 | 2.3
18 | CN1CCN(CCOc2ccc(-c3cccc4c(=O)cc(N5CCOCC5)oc34)c3sc4ccccc4c23)CC1 | 3.1
19 | COCCN1CCN(CC(=O)Nc2ccc(-c3cccc4c(=O)cc(N5CCOCC5)oc34)c3sc4ccccc4c23)CC1 | 2.2

tested on: not listed separately; assay: Fraction unbound in human Plasma; assay type: ADME, cell-free

Row | fraction unbound | Structure (SMILES)
20 | 0.0049 | CC(=O)N1CCN(CCOc2ccc(-c3cccc4c(=O)cc(N5CCOCC5)oc34)c3sc4ccccc4c23)CC1

molecular target: Serine/threonine-protein kinase mTOR (Homo sapiens, UniProt P42345); assay: Inhibition of mTOR (unknown origin)

Row | IC50 | Structure (SMILES)
21 | 2800 nM | O=c1cc(N2CCOCC2)oc2c(-c3ccccc3)cccc12 [LY-294002]

molecular target: Serine/threonine-protein kinase ATR (Homo sapiens, UniProt Q13535); assay: Inhibition of ATR (unknown origin)

Row | IC50 | Structure (SMILES)
22 | > 10000 nM | O=c1cc(N2CCOCC2)oc2c(-c3ccccc3)cccc12 [LY-294002]

molecular target: T1, DNA-dependent protein kinase catalytic subunit (Homo sapiens, UniProt P78527); assay: Inhibition of DNA-PK autophosphorylation at S2056 in human HeLa cells; assay type: cell-based
T1 sequence (P78527 whole entry): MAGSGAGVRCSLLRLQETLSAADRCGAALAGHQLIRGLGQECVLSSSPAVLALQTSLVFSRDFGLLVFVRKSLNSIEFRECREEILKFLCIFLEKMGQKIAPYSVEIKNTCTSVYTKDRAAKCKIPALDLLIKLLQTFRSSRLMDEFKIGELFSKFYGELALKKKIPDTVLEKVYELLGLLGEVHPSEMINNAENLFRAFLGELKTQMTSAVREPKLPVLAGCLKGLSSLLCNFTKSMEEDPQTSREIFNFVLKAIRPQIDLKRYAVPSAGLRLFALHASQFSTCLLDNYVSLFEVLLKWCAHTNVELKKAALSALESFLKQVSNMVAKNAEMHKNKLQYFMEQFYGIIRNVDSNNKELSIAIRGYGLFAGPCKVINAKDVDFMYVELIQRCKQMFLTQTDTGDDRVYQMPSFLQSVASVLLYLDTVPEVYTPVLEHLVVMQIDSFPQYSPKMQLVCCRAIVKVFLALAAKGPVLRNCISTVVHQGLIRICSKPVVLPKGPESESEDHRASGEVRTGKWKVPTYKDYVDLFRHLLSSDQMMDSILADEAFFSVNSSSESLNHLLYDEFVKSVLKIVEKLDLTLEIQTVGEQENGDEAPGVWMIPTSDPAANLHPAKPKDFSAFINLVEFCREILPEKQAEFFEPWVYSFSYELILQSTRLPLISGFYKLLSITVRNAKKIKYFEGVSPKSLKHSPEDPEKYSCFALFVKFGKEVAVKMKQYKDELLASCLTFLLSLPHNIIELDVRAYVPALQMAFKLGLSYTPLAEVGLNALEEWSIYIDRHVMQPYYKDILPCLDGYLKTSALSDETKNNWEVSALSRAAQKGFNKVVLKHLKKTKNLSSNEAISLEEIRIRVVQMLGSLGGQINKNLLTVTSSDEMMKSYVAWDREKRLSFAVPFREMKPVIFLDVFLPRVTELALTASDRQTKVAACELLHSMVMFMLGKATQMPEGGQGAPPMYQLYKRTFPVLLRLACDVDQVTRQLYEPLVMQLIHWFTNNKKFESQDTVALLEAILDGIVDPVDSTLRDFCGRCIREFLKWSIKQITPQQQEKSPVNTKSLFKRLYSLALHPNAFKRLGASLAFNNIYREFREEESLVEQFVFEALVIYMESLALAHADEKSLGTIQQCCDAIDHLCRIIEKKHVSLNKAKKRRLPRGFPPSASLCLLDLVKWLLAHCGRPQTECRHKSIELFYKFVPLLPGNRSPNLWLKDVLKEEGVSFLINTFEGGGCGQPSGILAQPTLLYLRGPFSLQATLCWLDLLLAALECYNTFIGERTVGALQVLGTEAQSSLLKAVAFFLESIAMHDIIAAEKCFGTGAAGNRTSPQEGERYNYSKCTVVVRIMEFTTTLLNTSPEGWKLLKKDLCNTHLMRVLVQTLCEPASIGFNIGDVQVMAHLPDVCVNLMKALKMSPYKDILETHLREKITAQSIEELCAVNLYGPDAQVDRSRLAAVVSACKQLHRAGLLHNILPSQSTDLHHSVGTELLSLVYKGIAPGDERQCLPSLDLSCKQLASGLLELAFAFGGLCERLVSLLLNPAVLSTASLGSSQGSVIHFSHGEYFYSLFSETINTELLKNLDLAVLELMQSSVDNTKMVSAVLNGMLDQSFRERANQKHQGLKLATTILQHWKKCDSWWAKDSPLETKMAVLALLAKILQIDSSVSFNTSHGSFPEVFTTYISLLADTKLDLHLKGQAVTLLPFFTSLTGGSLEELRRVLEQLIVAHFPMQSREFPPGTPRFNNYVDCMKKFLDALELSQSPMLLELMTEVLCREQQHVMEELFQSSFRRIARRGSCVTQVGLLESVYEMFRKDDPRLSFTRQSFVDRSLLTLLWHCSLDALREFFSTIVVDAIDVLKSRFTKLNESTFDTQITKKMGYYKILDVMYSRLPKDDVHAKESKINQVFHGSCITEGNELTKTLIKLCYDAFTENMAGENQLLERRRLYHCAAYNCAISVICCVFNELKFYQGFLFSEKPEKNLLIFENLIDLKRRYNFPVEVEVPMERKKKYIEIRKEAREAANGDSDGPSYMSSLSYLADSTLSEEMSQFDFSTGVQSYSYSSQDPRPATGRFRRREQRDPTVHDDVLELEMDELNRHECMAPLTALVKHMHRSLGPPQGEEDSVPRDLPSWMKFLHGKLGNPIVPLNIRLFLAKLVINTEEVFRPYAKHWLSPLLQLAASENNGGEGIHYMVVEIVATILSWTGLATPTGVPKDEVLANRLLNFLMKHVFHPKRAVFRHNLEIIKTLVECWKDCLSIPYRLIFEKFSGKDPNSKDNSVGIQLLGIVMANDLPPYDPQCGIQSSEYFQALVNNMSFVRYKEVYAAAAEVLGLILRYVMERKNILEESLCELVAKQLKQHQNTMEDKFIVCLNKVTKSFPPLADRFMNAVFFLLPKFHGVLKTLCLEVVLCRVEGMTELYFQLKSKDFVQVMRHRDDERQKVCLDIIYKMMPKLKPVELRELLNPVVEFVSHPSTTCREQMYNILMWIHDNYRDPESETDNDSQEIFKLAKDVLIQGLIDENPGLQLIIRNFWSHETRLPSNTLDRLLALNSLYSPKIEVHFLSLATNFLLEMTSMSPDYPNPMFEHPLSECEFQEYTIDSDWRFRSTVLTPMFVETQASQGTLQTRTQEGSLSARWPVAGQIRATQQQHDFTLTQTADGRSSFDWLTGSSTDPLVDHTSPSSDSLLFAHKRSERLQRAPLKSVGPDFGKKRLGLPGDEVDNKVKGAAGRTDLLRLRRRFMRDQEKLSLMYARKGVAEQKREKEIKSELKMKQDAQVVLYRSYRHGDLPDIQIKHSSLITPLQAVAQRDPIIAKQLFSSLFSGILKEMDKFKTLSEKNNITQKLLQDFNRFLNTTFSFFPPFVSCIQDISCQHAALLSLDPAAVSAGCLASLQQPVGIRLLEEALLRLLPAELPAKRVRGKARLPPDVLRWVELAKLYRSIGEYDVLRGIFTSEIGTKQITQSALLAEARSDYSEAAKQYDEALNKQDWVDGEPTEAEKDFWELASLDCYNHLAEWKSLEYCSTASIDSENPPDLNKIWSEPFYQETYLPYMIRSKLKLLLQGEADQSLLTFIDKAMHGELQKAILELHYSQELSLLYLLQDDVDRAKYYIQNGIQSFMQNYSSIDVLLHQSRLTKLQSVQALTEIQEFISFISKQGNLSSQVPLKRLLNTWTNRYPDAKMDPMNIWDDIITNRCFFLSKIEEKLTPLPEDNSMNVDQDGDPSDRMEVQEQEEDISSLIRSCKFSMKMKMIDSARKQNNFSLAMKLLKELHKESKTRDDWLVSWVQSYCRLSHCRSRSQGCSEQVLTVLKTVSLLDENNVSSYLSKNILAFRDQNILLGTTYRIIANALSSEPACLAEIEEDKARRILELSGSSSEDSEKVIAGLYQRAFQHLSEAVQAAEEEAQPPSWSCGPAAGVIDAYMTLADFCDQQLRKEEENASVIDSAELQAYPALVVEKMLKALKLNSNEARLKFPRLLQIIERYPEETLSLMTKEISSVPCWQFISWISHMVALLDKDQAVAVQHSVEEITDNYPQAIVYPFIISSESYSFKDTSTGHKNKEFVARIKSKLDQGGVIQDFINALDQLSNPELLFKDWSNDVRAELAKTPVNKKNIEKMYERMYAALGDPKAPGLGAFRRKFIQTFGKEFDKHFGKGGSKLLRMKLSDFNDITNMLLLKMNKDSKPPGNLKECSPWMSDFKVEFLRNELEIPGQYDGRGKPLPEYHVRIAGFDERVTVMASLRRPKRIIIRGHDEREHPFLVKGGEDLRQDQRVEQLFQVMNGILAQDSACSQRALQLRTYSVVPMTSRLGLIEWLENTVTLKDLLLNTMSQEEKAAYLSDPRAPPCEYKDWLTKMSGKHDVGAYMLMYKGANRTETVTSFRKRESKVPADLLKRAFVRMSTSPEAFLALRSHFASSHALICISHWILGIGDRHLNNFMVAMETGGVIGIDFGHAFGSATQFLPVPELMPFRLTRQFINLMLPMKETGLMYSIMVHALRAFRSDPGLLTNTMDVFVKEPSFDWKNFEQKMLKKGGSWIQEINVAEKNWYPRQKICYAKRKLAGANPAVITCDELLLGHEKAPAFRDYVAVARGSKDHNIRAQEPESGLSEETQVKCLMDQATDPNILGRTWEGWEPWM

Row | EC50 | Structure (SMILES)
23 | 166 nM | CC(=O)N1CCN(CCOc2ccc(-c3cccc4c(=O)cc(N5CCOCC5)oc34)c3sc4ccccc4c23)CC1

molecular target: Serine-protein kinase ATM (Homo sapiens, UniProt Q13315); assay: Inhibition of ATM (unknown origin)

Row | IC50 | Structure (SMILES)
24 | > 10000 nM | O=c1cc(N2CCOCC2)oc2c(-c3ccccc3)cccc12 [LY-294002]

tested on: HeLa; assay: Antiproliferative activity against human HeLa cells assessed as cell survival ratio at 0.5 uM treated 1 hr before 2Gy ionizing radiation measured after 6 to 8 days by DMR clonogenic assay; assay type: functional; summary of the method: as §1

Row | Structure (SMILES) | Ratio
25 | O=C(CCNCCO)Nc1ccc(-c2cccc3c(=O)cc(N4CCOCC4)oc23)c2sc3ccccc3c12 | 0.9
26 | O=C(CN1CCOCC1)Nc1ccc(-c2cccc3c(=O)cc(N4CCOCC4)oc23)c2sc3ccccc3c12 | 12.8
27 | O=C(CNCC1CCCO1)Nc1ccc(-c2cccc3c(=O)cc(N4CCOCC4)oc23)c2sc3ccccc3c12 (centres undefined) | 7.7
28 | O=C(CN1CCCCC1)Nc1ccc(-c2cccc3c(=O)cc(N4CCOCC4)oc23)c2sc3ccccc3c12 | 10.4
29 | O=C(CNCCO)Nc1ccc(-c2cccc3c(=O)cc(N4CCOCC4)oc23)c2sc3ccccc3c12 | 6.2
30 | CN1CCN(CCC(=O)Nc2ccc(-c3cccc4c(=O)cc(N5CCOCC5)oc34)c3sc4ccccc4c23)CC1 | 6.6
31 | CC(=O)N1CCN(CCC(=O)Nc2ccc(-c3cccc4c(=O)cc(N5CCOCC5)oc34)c3sc4ccccc4c23)CC1 | 1.4
32 | CN1CCN(C(=O)COc2ccc(-c3cccc4c(=O)cc(N5CCOCC5)oc34)c3sc4ccccc4c23)CC1 | 1.8
33 | CN(C)CCN(C)C(=O)COc1ccc(-c2cccc3c(=O)cc(N4CCOCC4)oc23)c2sc3ccccc3c12 | 2.1
34 | NCCC(=O)Nc1ccc(-c2cccc3c(=O)cc(N4CCOCC4)oc23)c2sc3ccccc3c12 | 1.4
35 | O=C(CCN1CCCN(CCO)CC1)Nc1ccc(-c2cccc3c(=O)cc(N4CCOCC4)oc23)c2sc3ccccc3c12 | 1.1
36 | C[C@@H]1CN(CC(=O)Nc2ccc(-c3cccc4c(=O)cc(N5CCOCC5)oc34)c3sc4ccccc4c23)C[C@H](C)O1 | 8.2
37 | C[C@@H]1CN(C(=O)COc2ccc(-c3cccc4c(=O)cc(N5CCOCC5)oc34)c3sc4ccccc4c23)C[C@H](C)O1 | 1
38 | O=C(CN1CCCN(CCO)CC1)Nc1ccc(-c2cccc3c(=O)cc(N4CCOCC4)oc23)c2sc3ccccc3c12 | 3.3
39 | CCN(CC(=O)Nc1ccc(-c2cccc3c(=O)cc(N4CCOCC4)oc23)c2sc3ccccc3c12)Cc1ccncc1 | 14.1
40 | O=C(CNCCCN1CCOCC1)Nc1ccc(-c2cccc3c(=O)cc(N4CCOCC4)oc23)c2sc3ccccc3c12 | 7.4
41 | COCCNCCC(=O)Nc1ccc(-c2cccc3c(=O)cc(N4CCOCC4)oc23)c2sc3ccccc3c12 | 5.9
42 | CN1CCN(CCOc2ccc(-c3cccc4c(=O)cc(N5CCOCC5)oc34)c3sc4ccccc4c23)CC1 | 5.1
43 | COCCN1CCN(CC(=O)Nc2ccc(-c3cccc4c(=O)cc(N5CCOCC5)oc34)c3sc4ccccc4c23)CC1 | 7.7

molecular target: T1, DNA-dependent protein kinase catalytic subunit; assay: Inhibition of human DNA-PK using GST-tagged p53N66 as substrate after 1 hr by ELISA-based chemiluminiscence assay

Row | Structure (SMILES) | IC50
44 | CC(=O)N1CCN(CCOc2ccc(-c3cccc4c(=O)cc(N5CCOCC5)oc34)c3sc4ccccc4c23)CC1 | 2 nM
45 | O=C(CCNCCO)Nc1ccc(-c2cccc3c(=O)cc(N4CCOCC4)oc23)c2sc3ccccc3c12 | 10 nM
46 | O=C(CNCC1CCCO1)Nc1ccc(-c2cccc3c(=O)cc(N4CCOCC4)oc23)c2sc3ccccc3c12 (centres undefined) | 14 nM
47 | O=C(CNCCO)Nc1ccc(-c2cccc3c(=O)cc(N4CCOCC4)oc23)c2sc3ccccc3c12 | 8 nM
48 | CN1CCN(C(=O)COc2ccc(-c3cccc4c(=O)cc(N5CCOCC5)oc34)c3sc4ccccc4c23)CC1 | 29 nM
49 | CN(C)CCN(C)C(=O)COc1ccc(-c2cccc3c(=O)cc(N4CCOCC4)oc23)c2sc3ccccc3c12 | 53 nM
50 | C[C@@H]1CN(CC(=O)Nc2ccc(-c3cccc4c(=O)cc(N5CCOCC5)oc34)c3sc4ccccc4c23)C[C@H](C)O1 | 4 nM
51 | C[C@@H]1CN(C(=O)COc2ccc(-c3cccc4c(=O)cc(N5CCOCC5)oc34)c3sc4ccccc4c23)C[C@H](C)O1 | 61 nM
52 | CCN(CC(=O)Nc1ccc(-c2cccc3c(=O)cc(N4CCOCC4)oc23)c2sc3ccccc3c12)Cc1ccncc1 | 8 nM
53 | O=C(CNCCCN1CCOCC1)Nc1ccc(-c2cccc3c(=O)cc(N4CCOCC4)oc23)c2sc3ccccc3c12 | 13 nM
54 | COCCNCCC(=O)Nc1ccc(-c2cccc3c(=O)cc(N4CCOCC4)oc23)c2sc3ccccc3c12 | 8 nM

More lines, now with the values ahead:

Row | IC50 | Structure (SMILES)
55 | 11 nM | O=C(CN1CCOCC1)Nc1ccc(-c2cccc3c(=O)cc(N4CCOCC4)oc23)c2sc3ccccc3c12
56 | 21 nM | O=C(CN1CCCCC1)Nc1ccc(-c2cccc3c(=O)cc(N4CCOCC4)oc23)c2sc3ccccc3c12
57 | 28 nM | CN1CCN(CCC(=O)Nc2ccc(-c3cccc4c(=O)cc(N5CCOCC5)oc34)c3sc4ccccc4c23)CC1
58 | 23 nM | CC(=O)N1CCN(CCC(=O)Nc2ccc(-c3cccc4c(=O)cc(N5CCOCC5)oc34)c3sc4ccccc4c23)CC1
59 | 8 nM | NCCC(=O)Nc1ccc(-c2cccc3c(=O)cc(N4CCOCC4)oc23)c2sc3ccccc3c12
60 | 42 nM | O=C(CCN1CCCN(CCO)CC1)Nc1ccc(-c2cccc3c(=O)cc(N4CCOCC4)oc23)c2sc3ccccc3c12
61 | 30 nM | O=C(CN1CCCN(CCO)CC1)Nc1ccc(-c2cccc3c(=O)cc(N4CCOCC4)oc23)c2sc3ccccc3c12
62 | 7 nM | CN1CCN(CCOc2ccc(-c3cccc4c(=O)cc(N5CCOCC5)oc34)c3sc4ccccc4c23)CC1
63 | 6 nM | COCCN1CCN(CC(=O)Nc2ccc(-c3cccc4c(=O)cc(N5CCOCC5)oc34)c3sc4ccccc4c23)CC1

molecular target: T2, Phosphatidylinositol 4,5-bisphosphate 3-kinase catalytic subunit delta isoform (Homo sapiens, UniProt O00329); assay: Inhibition of PI-3K delta (unknown origin)
T2 sequence (O00329 whole entry): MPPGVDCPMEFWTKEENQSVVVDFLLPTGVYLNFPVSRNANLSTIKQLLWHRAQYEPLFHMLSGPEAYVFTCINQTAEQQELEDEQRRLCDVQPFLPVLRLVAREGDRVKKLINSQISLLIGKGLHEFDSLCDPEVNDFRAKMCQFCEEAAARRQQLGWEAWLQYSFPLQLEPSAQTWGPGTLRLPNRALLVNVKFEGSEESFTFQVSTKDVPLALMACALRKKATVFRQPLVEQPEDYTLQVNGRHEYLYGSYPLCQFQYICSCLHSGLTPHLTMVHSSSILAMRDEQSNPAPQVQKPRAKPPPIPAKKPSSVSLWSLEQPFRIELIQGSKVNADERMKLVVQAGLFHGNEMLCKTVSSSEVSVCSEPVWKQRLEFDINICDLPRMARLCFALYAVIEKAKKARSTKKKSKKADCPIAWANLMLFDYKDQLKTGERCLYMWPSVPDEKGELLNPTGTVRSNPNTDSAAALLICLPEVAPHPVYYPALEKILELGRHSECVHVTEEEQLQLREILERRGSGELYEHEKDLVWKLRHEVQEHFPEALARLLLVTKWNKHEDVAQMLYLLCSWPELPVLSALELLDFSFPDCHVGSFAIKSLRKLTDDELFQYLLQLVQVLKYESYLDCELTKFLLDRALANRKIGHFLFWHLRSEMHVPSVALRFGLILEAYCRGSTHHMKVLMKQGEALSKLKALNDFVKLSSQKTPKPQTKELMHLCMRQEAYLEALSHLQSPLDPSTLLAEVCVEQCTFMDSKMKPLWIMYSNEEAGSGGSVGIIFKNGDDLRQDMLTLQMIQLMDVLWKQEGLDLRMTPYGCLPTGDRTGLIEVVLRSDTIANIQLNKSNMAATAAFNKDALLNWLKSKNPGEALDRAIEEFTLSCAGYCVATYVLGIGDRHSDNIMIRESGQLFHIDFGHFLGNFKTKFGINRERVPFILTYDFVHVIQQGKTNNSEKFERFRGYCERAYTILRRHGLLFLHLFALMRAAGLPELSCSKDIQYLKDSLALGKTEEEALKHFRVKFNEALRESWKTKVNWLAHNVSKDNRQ

Row | IC50 | Structure (SMILES)
64 | 220 nM | O=c1cc(N2CCOCC2)oc2c(-c3ccccc3)cccc12 [LY-294002]
